According to PMC4530033 (Journal of immunology (Baltimore, Md. : 1950), 2015):

Columns and labels:
[1] = tested on: LS411N-5FU-R and SW620-5FU-R cells; test: Sensitization to Drozitumab-induced apoptosis; assay type: cell-based, human; conditions: verticillin A 20 nM, Drozitumab 500 ng/ml, 24h
How it was run: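 Cells were given test compound (20 nM), drozitumab (500 ng/ml) or both for 24 h. Floating and adherent cells were pooled and stained with Annexin V and PI, then read by flow cytometry. % apoptotic death = % Annexin V⁺PI⁺ of treated minus untreated control (mean, SD).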

[2] = tested on: LS411N and SW620 cells; test: Global H3K9 methylation by Western blot of histone acidic extracts; assay type: cell-based, human; conditions: 2 days
How it was run: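 Cells were exposed to test compound at several concentrations for 2 days. Lysis buffer was 20 mM Tris-HCl pH 8, 150 mM NaCl, 5 mM EDTA, 0.5% NP-40 with protease inhibitors, for 30 min. After centrifugation the pellet went into 0.1M HCl on ice for 30 min. The acid extract was neutralised with Tris-HCl pH 9.0, blotted for H3K9me2/H3K9me3, and reprobed for total H3 as normaliser.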

[3] = tested on: LS411N-5FU-R and SW620-5FU-R cells; test: Sensitization to FasL-induced apoptosis; assay type: cell-based, human; conditions: sublethal doses plus FasL, 24h
[4] = tested on: SW620 and SW480 cells; test: ChIP analysis of the FAS promoter region; assay type: cell-based, human; conditions: 2 days
How it was run: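 Cells (SW620 given 50 nM test compound for H3K9me3 and RNA Pol II; SW480 and SW620 for H3K9ac) treated 2 days. ChIP followed the kit manufacturer's protocol with anti-H3K9me3, anti-H3K9ac or anti-RNA Pol II, and IgG as the negative control. The FAS promoter ChIP 1 region was read by semi-quantitative PCR and by real-time PCR, against 2 ng genomic DNA set at 1.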

[5] = target: DNMT3a (Homo sapiens, UniProt Q9Y6K1); test: DNMT enzymatic activity in vitro; assay type: biochemical; conditions: recombinant DNMT3a; 10-dose, 3-fold serial dilutions starting at 10 μM
How it was run: (§1)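 Recombinant human enzyme with ³H-S-adenosylmethionine as substrate. Test compound was run at 10 doses, 3-fold serial dilution from 10 μM. […] Activity was plotted against concentration and IC50 fitted by curve regression. Three independent assays used three compound lots.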

[6] = tested on: LS411N-5FU-R and SW620-5FU-R cells; test: Fas expression; assay type: cell-based, human; conditions: 20 nM, 2 days
How it was run: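 Cells were cultured with or without 20 nM test compound for 2 days. Surface Fas was measured by flow cytometry with a Fas-specific mAb against an IgG isotype control, quantified as MFI (mean, SD). Fas mRNA in SW620-5FU-R was measured by real-time RT-PCR.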

[7] = tested on: metastatic human CRC cells; test: Cell growth / viability; assay type: cell-based
[8] = Mouse serum liver enzyme profiles; assay type: in vivo; conditions: at the efficacious dose (1 mg/kg i.v.); preliminary assays
[9] = tested on: LS411N and SW620 cells; test: BNIP3 promoter DNA methylation by methylation specific-PCR; assay type: cell-based, human; conditions: 3 days
How it was run: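 Cells were exposed to test compound at several concentrations for 3 days. Methylation status of the BNIP3 promoter CpG island was then assessed by methylation-specific PCR, with separate primers for the unmethylated and methylated forms.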

[10] = target: DNMT1 (Homo sapiens, UniProt P26358); test: DNMT enzymatic activity in vitro; assay type: biochemical; conditions: recombinant DNMT1; 10-dose, 3-fold serial dilutions starting at 10 μM
How it was run: as §1

[11] = tested on: SW620-5FU-R and LS411N-5FU-R cells; test: Cell surface DR4 and DR5 expression by flow cytometry; assay type: cell-based, human; conditions: 2 days
How it was run: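 Cells were plated at 1×10^5 per well and exposed to 0, 20 or 50 nM test compound. They were then stained with anti-DR4 (TRAIL-R1) or anti-DR5 (TRAIL-R2) antibodies and analysed by flow cytometry.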

[12] = target: DNMT3b (Homo sapiens, UniProt Q9UBC3); test: DNMT enzymatic activity in vitro; assay type: biochemical; conditions: recombinant DNMT3b; 10-dose, 3-fold serial dilutions starting at 10 μM
How it was run: as §1

Chain of DNMT1 (P26358 whole entry, species assumed): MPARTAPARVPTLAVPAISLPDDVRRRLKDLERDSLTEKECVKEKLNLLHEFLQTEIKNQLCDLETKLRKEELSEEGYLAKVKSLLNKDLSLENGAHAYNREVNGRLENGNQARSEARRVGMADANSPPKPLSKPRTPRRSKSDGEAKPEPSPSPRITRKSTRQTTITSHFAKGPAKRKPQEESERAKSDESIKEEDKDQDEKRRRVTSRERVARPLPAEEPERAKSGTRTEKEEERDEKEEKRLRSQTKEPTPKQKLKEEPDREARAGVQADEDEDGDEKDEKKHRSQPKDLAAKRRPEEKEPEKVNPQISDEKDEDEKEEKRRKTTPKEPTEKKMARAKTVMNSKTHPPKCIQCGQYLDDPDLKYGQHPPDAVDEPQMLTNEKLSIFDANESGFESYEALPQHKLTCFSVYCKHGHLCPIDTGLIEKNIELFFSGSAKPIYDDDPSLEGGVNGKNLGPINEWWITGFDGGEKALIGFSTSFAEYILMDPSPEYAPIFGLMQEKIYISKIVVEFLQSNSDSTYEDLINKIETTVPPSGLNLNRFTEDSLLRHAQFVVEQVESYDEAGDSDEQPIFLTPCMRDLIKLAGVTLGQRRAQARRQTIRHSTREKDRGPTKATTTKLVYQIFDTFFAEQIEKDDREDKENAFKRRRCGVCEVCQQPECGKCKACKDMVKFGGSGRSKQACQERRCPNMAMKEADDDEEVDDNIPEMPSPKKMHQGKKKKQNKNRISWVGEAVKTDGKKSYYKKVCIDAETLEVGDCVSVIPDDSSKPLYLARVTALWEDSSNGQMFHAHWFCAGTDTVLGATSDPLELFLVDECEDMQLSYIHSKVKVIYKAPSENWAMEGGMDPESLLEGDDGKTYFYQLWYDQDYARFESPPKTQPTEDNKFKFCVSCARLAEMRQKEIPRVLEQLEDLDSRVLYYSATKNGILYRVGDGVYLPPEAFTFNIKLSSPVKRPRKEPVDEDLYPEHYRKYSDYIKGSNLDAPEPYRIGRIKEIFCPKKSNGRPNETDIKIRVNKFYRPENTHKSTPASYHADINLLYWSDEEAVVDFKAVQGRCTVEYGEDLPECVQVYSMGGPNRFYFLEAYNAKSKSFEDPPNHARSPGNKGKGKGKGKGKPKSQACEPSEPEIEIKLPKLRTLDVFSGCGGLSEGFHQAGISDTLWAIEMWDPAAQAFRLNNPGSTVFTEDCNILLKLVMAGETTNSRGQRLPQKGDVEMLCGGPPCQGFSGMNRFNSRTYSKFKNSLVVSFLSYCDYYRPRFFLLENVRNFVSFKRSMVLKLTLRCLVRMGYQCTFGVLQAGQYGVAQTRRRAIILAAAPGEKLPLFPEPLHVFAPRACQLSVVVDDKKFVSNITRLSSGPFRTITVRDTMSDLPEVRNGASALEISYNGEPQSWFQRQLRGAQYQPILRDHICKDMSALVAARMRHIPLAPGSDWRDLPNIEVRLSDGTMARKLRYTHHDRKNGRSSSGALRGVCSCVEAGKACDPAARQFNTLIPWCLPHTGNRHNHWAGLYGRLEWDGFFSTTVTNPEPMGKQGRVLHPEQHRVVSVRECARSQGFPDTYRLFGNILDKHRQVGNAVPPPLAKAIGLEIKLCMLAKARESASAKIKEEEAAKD
Chain of DNMT3a (Q9Y6K1 whole entry, looked up, species assumed): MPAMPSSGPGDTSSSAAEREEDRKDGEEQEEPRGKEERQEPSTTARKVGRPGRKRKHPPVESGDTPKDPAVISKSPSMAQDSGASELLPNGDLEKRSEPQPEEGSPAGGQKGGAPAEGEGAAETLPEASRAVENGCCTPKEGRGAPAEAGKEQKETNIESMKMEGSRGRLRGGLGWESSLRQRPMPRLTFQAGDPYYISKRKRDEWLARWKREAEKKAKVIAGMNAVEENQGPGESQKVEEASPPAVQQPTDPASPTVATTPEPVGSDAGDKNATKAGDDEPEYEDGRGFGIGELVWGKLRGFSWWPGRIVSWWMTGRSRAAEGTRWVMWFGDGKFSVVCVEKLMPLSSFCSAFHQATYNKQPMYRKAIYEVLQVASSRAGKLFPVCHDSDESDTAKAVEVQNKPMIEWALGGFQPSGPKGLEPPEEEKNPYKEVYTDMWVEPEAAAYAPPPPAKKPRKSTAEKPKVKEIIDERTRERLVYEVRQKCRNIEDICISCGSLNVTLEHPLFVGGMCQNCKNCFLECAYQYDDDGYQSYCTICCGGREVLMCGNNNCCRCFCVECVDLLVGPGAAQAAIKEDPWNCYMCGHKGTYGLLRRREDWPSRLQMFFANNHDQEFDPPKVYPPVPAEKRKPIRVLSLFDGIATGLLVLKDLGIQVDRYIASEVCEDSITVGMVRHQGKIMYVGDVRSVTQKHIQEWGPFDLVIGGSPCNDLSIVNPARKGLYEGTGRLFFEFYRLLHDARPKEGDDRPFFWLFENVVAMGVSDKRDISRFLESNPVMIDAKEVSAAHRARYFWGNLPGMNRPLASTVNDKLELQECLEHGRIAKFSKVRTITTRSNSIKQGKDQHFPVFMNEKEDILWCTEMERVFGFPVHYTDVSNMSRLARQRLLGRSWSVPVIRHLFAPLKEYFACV

With `CN1C(=O)[C@]23SS[C@@]1(C)C(=O)N2[C@H]1Nc2ccccc2[C@@]1([C@@]12c4ccccc4N[C@@H]1N1C(=O)[C@@]4(C)SS[C@]1(C(=O)N4C)[C@H]2O)[C@@H]3O` [Verticillin A, verticillin A] the “cell sensitivity to Drozitumab” value [1] was “significantly increased”, the “H3K9me2 and H3K9me3 levels” value [2] was “diminished” and the “sensitization of tumor cells to FasL-induced apoptosis” value (from here on “sensitization of tumor cells”) [3] was “significantly greater efficacy than either decitabine or vorinostat”. The “H3K9ac level in the FAS promoter region” value ([4]; SW480 cells) was “dramatically increased”, the “H3K9me3 level in the FAS promoter region” value ([4]; SW620 cells, 50 nM) was “decreased” and the “RNA Pol II level in the FAS promoter region” value ([4]; SW620 cells, 50 nM) was “did not identify an increase”. For the same compound, the “H3K9ac level in the FAS promoter region” value ([4]; SW620 cells, increase) was “at a low degree”, the “effect on DNMT3a enzymatic activity” value [5] was “no inhibitory effect” and the “cell surface Fas receptor level” value ([6]; LS411N-5FU-R and SW620-5FU-R cells, flow cytometry) was “significantly increased”. For the same compound, the “Fas mRNA level” value ([6]; SW620-5FU-R cells, real time RT-PCR) was “significantly increased”, the “sensitivity of 5-FU-resistant human CRC cells to verticillin A” value ([7]; 5-FU-resistant cells versus parent cell lines (Fig. S2B)) was “as sensitive to verticillin A as the parent cell lines” and the “dose effective in suppression of metastatic human CRC cell growth” value ([7]; relatively high dose) was 100 nM. The liver toxicity [8] was “minimal liver toxicity”, the “DNA demethylation of the BNIP3 promoter region” value [9] was “did not result in DNA demethylation” and the “effect on DNMT1 enzymatic activity” value [10] was “no inhibitory effect”. For the same compound, the DR4 expression [11] was “did not alter”, the DR5 expression level [11] was “increased” and the “effect on DNMT3b enzymatic activity” value [12] was “no inhibitory effect”.
For `Nc1ncn([C@H]2C[C@H](O)[C@@H](CO)O2)c(=O)n1` [decitabine], the “sensitization of tumor cells” value [3] was “to a small degree”.
For `O=C(CCCCCCC(=O)Nc1ccccc1)NO` [vorinostat], the “sensitization of tumor cells” value [3] was “to a small degree”.
